# This is a sample that favours compounds with a hit; in the whole collection about 2.5% have one here.
# NTR1 agonist – activates human neurotensin receptor 1. P30989. NTR1-U2OS beta-arrestin-GFP spot imaging, agonist mode. activation, % at 20 µM. hit rate 0.17% among 330,000. AID 493036;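 active = activation at or above 40% of the spot to cytoplasm intensity ratio, with at least 20 cells analyzed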
# MC4R barr agon – human MC4R agonism via beta-arrestin; P32245; U2OS MC4R beta-arrestin complementation, luminescence; percent of melanotan II response, DMSO zero; activation, % at 8.9 µM; hit rate 0.98% among 360,000;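 active = activation above a per-plate cutoff, the mean activation of sample wells on that plate plus 3 SD, cut at about 8% in these data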
# Target sequence (P32245 whole entry, looked up): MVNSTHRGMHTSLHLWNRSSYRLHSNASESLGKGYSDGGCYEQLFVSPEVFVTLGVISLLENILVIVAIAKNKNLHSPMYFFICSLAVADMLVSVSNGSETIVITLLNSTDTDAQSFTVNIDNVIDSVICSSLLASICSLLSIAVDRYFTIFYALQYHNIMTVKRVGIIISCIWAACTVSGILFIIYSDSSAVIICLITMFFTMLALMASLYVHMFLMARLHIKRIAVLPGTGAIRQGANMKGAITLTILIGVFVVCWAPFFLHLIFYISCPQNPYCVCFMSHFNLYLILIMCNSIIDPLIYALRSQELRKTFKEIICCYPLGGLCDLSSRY
# MC4R antagonist – human MC4R antagonism in cAMP assay; inhibition, % at 6.5 µM; MC4R-expressing cells, MTII-stimulated cAMP, LANCE TR-FRET; hit rate 0.48% among 360,000; P32245; AID 540295;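 active = inhibition above its plate's cutoff, the mean of tested wells on that plate plus 3 SD, cut at about 29% in these data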
#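 System: U2OS-MC4R stable cell line; Technique: Eu-cAMP/anti-cAMP TR-FRET, emission 671 nm; Repeats: single well per compound; Also added: Melanotan II; Dosing: one concentration, 6.5 µM nominal; Schedule: 30-min compound, 1-h challenge, 1-h detection, room temperature.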
# HGIII-sPLA2 inh – Blocks human group III sPLA2 activity; Q9NZ20; QFRET BODIPY PC-A2 liposome hydrolysis, fluorescence; inhibition, % at 12.2 µM; hit rate 0.56% among 370,000;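 active = inhibition above mean plus 3 SD of compounds lying within the high and low control bounds, cut at about 19% in these data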
# Granule exo inh – lytic granule exocytosis inhibition. TALL-104 LAMP-1 surface exposure, flow cytometry; cells stimulated with thapsigargin and PMA. inhibition, % at 10 µM. hit rate 0.66% among 360,000;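 active = inhibition above about 55%, limit read from the data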
# A1 inh – inhibitors of the anti-apoptotic protein A1, read as caspase activation; MEF A1-2A-BIM cells, Caspase-Glo 3/7 luminescence, 3 h; percent of clofoctol response, vehicle zero; caspase activation, % (no concentration beside the values); hit rate 0.066% among 330,000;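 active = over half of replicate activation scores above 10%, or exactly half above 10 with the replicate mean above 10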
# MC4R barr ag – human MC4R beta-arrestin agonism confirmation; shares compounds with MC4R barr agon; U2OS MC4R beta-arrestin recruitment, luminescence; scaled DMSO 0%, Melanotan II 100%; activation, % at 8.9 µM; hit rate 31% among 2,400; AID 602192;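 active = mean activation across replicates above the hit cutoff set in the earlier primary screen, cut at about 8% in these data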
# MOR DOR agonist – activates mu-delta opioid heterodimer, MC4R agonist counter-screen | shares compounds with MC4R barr agon | U2OS PathHunter beta-arrestin, beta-gal luminescence; percent of deltorphin B response, DMSO zero | activation, % at 9.2 µM | hit rate 5.8% among 2,400 | AID 602194;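 active = mean activation across replicates exceeds the hit threshold derived in the earlier primary screen, cut at about 18% in these data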
# A number is an active result; n = inactive; x = no result given.
SMILES,NTR1 agonist,MC4R barr agon,MC4R antagonist,HGIII-sPLA2 inh,Granule exo inh,A1 inh,MC4R barr ag,MOR DOR agonist
COc1ccc(OC)c(-c2cc(C(=O)NCc3ccc(Cl)cc3)no2)c1,n,10.4,n,n,n,n,n,n
Cc1nnc(N2CCCC(C(=O)NCc3ccc(OC(C)C)cc3)C2)c2nn(-c3ccccc3)c(C)c12 (stereo not given),n,11.9,n,n,n,n,n,n
CC(C)[C@H](NC(=O)c1ccc(Cl)c(Cl)c1)C(=O)N1CCC[C@H]1C(=O)NCc1ccccc1,x,x,x,n,x,x,x,x
COc1ccc(C=O)cc1CSc1ncccc1C(=O)O,n,n,n,n,n,n,x,x
Cc1ccc2c(COC(=O)c3ccccc3Br)cc(=O)oc2c1,n,9.7,n,n,n,n,n,n
COc1ccc(C2=NS(=O)(=O)N(C)C(C(=O)N(C)Cc3ccccc3)=C2)cc1OC,n,n,n,n,n,x,x,x
Cn1c(NC2=NC3(CCCC3)C3=C(CCCC3=O)N2)nc2ccccc21,x,x,x,n,x,x,x,x
CC1=CC(C)(C)n2c(O)c(N=NC(N)=S)c3cccc1c32,n,10.9,n,n,n,n,n,n
Cc1cccc(OCC(=O)NCc2ccc(F)cc2)c1,n,n,n,n,n,n,x,x
NC(Cc1ccc(Cl)cc1)c1csc(NC(=O)NCCc2ccccc2)n1 (stereo not given),x,13,n,n,n,x,27,21
O=C(Nc1cccnc1)c1ccc(CSc2ccc(Cl)cc2)o1,x,x,x,n,x,x,x,x
CCCCOC(=O)CCN1C(=O)/C(=C/c2ccccc2)SC1=S,x,x,x,n,x,x,x,x
O=C(CSc1nnc(COc2ccccc2)n1-c1ccc(Cl)cc1)Nc1ccc(OCc2ccccc2)cc1,x,x,x,n,x,x,x,x
CSc1ccc(CCNC(=O)CSc2ccsc2[N+](=O)[O-])cc1,n,11.2,n,n,n,n,n,n
CCCNC(=S)N(Cc1cc2cc(C)ccc2n2nnnc12)CC(C)(C)CN(C)C,n,n,n,n,n,n,x,x
CCOC(=O)N1CCN(CC(=O)Nc2sccc2C#N)CC1,n,n,n,n,n,n,x,x
CCCCOC(=O)Nc1nnc(/C=C/c2ccc(OC)cc2)s1,n,21.1,n,n,n,n,n,n
C=C(C)c1cccc(C(C)(C)NC(=O)N(Cc2ccccc2)Cc2ccco2)c1,n,17,n,n,n,n,n,n
Cn1c(SCC(=O)c2ccc3c(c2)Cc2ccccc2-3)nnc1-c1ccccc1,n,10.8,n,n,n,n,9.4,n
O=C(COC(=O)c1cc(-c2ccccc2)nc2ccccc12)Nc1ccc2c(c1)OCO2,n,16,n,n,n,n,n,n
CCCc1cc(=O)oc2cc(C)cc(OCC(=O)NCc3cccnc3)c12,n,n,n,n,n,n,x,x
O=C(CNC(=S)NC(=O)c1ccccc1Br)c1ccccc1,n,21,n,n,n,n,n,n
CCOC(=O)c1ccc(NC(=O)NCCc2ccccc2OC)cc1,n,n,n,n,n,n,x,x
Cc1cc(OCc2cc(C(=O)NC3CCC3)no2)cc(C)c1Cl,n,11,n,x,n,n,n,n
O=C(OC12CCCN(C1)/C(=C/c1ccccc1)C2)c1ccc(Cl)cc1 (stereo not given),x,x,x,n,x,x,x,x
SMILES,NTR1 agonist,MC4R barr agon,MC4R antagonist,HGIII-sPLA2 inh,Granule exo inh,A1 inh,MC4R barr ag,MOR DOR agonist
COc1ccc(N2CC(O)=C(c3nc(-c4ccc(F)cc4)cs3)C2=N)cc1Cl,n,11.1,n,n,n,n,12.7,n
N#Cc1c(-c2ccco2)cc(C2CC2)nc1SCC(=O)c1ccccc1,n,18,n,n,n,n,n,n
CCOc1ccc(CCNC(=O)Cc2ccccc2)cc1OCC,x,x,x,n,x,x,x,x
COc1cc(C(=S)N2CCN(c3cccc(Cl)c3)CC2)ccc1O,n,n,n,n,n,n,x,x
CCOc1ccc2nc(NC(=O)CSc3nc4cccnc4n3C)sc2c1,n,16,n,n,n,n,8.9,n
CN(C)CCN(C(=O)c1ccc(S(=O)(=O)N2CCCC2)cc1)c1nc2ccc(Br)cc2s1,n,n,n,n,n,n,x,x
O=C(CCN1C(=O)/C(=C/c2ccccc2)SC1=S)N[C@@H](CO)Cc1ccccc1,n,18.6,n,n,n,n,n,n
O=S1(=O)c2ccc(Br)cc2OC[C@H](Cc2ccccc2)N1Cc1cn(CCC2OCCCO2)nn1,x,x,x,n,x,x,x,x
O=C(NC1CCCCCC1)c1ccc(CN2CCOCC2)cc1,n,n,n,n,n,n,x,x
Cc1nnc(SCC(=O)NCc2ccc3c(c2)OCO3)s1,n,n,n,n,n,n,x,x
c1ccc(-c2cc(-c3nn4c(-c5ccco5)nnc4s3)c3ccccc3n2)cc1,n,9.7,n,x,n,x,n,n
Oc1ccc(C(=S)N2CCN(c3cccc(Cl)c3)CC2)cc1,n,9.8,n,n,n,n,n,n
COc1ccc(NC(=O)CCC(=O)Nc2cc(OC)c(NC(=O)c3cccs3)cc2OC)cc1,n,n,n,n,n,n,x,x
COC(=O)C1=C(C)N(C)C(=NCC2CC2)NC1CCc1ccccc1 (stereo not given),x,x,x,n,x,x,x,x
CNC(=O)CSc1nc2cc(S(=O)(=O)Nc3ccccc3OC)ccc2o1,n,n,n,n,n,n,x,x
CC(C)n1c(SCC(=O)Nc2ccc(F)cc2)nnc1C1CC1,n,n,n,n,n,n,x,x
CCOc1ccc(NC(=O)c2cccs2)c([N+](=O)[O-])c1,n,18.0,n,n,n,n,n,n
Clc1ccc(CSc2cnnc3ccccc23)cc1Cl,x,13,n,n,n,x,n,n
Cc1c(NC(=S)NC(=O)c2ccc(-c3ccc(Cl)cc3)o2)cccc1C(=O)O,n,n,n,n,n,n,x,x
COc1cc(OC)cc(C(=O)NNc2nc3cc4c(cc3s2)OCO4)c1,n,n,n,n,n,x,x,x
COc1ccc(CN2C/C(=C/C3=CCCCC3)N(C(=O)OCc3ccccc3)C2=N)c(OC)c1,x,x,x,n,x,x,x,x
CCc1ccc(C2CC(c3ccccc3Cl)Nc3nc(N)nn32)cc1 (stereo not given),n,18.7,n,n,n,n,13.7,n
O=C1CC(O)C(Cc2ccccc2)N1 (stereo not given),x,x,x,n,x,x,x,x
